{"source": "paper PMC12004261", "about": "(RSC Medicinal Chemistry, 2025)", "key": {"[1]": {"target": "synthetic α-Syn fibrils (Homo sapiens, UniProt P37840)", "assay": "Saturation binding assay of [^3H]M503-1619 in α-Syn fibrils"}, "[2]": {"target": "PD brain tissue homogenates (Homo sapiens, UniProt P37840)", "assay": "Saturation binding assay of [^3H]M503-1619 in PD brain tissue homogenates", "procedure,_shortened": "(§1)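 Frozen brain homogenate in pH 7.0 PBS, diluted to a final 100 μg tissue per mL. Contained ~1 nM tritiated test compound plus 0.2–1000 nM unlabelled compound and 0.25% DMSO (final). Incubated 60 min at room temperature, GF/B filtration, three PBS washes, scintillation counting after standing overnight. Nondisplaceable binding set with ~1 μM unlabelled compound; bound corrected for diluted specific activity. KD from Scatchard slope, Bmax from x-intercept; at least triplicate.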"}, "[3]": {"target": "AD brain tissue homogenates", "assay": "Saturation binding assay of [^3H]M503-1619 in AD brain tissue homogenates", "parameters": "species or system human", "settings": "AD tissue (n = 4), mean ± SD", "procedure,_shortened": "as §1"}, "[4]": {"target": "PSP brain tissue homogenates (Homo sapiens, UniProt P10636)", "sequence (P10636 561-698 limits assumed)": "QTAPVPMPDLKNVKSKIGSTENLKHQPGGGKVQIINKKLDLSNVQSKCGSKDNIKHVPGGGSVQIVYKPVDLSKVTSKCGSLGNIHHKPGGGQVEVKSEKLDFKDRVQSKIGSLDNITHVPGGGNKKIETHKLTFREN", "assay": "Saturation binding assay of [^3H]M503-1619 in PSP brain tissue homogenates", "procedure,_shortened": "as §1"}, "[5]": {"target": "CBD brain tissue homogenates (Homo sapiens, UniProt P10636)", "sequence (P10636 561-708 limits assumed)": "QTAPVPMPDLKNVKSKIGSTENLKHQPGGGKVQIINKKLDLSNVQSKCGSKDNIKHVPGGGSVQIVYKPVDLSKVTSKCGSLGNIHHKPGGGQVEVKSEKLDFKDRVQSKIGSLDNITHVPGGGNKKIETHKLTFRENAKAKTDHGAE", "assay": "Saturation binding assay of [^3H]M503-1619 in CBD brain tissue homogenates", "procedure,_shortened": "as §1"}, "[6]": {"target": "α-Syn (Lewy bodies in PD, GCIs in MSA) (Homo sapiens, UniProt P37840)", "assay": "Nuclear emulsion", "type": "binding", "settings": "5 nM and 15 nM, listed as [^3H]M503-1619", "procedure,_shortened": "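Fresh-frozen PD and MSA cryosections (16 μm) were quenched for lipofuscin with TrueBlack in 70% EtOH and immunostained for pS129 α-Syn. Sections were incubated with 5 or 15 nM tritiated test compound in 30 mM Tris–HCl pH 7.4 for 2 h at 37 °C, then given graded Tris/ethanol washes. Emulsion-dipped slides were exposed 4 days in the dark and developed. Silver grains were imaged by brightfield alongside fluorescence.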"}, "[7]": {"assay": "Total-body PET imaging study", "type": "in vivo, rhesus macaque", "settings": "rhesus monkey"}, "[8]": {"assay": "Brain PET imaging study", "type": "in vivo, cynomolgus macaque", "settings": "cynomolgus monkey", "procedure,_shortened": "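Male cynomolgus macaque (8.5 kg), ketamine 10–20 mg kg−1 induction, kept on 40% N2O/60% O2 with 1.0–1.5% isoflurane. After a positioning scan and a 45 min transmission scan for attenuation, ~350 MBq of the 11C-labelled test compound was given by limb-vein catheter. Two-hour dynamic scan, filtered back projection with corrections, co-registration to a monkey MRI template, whole-brain VOI. SUV normalised to body weight and injected dose.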"}, "[9]": {"assay": "Radiometabolite study of venous blood plasma", "type": "in vivo, rhesus monkey", "settings": "7.5 min post-injection", "procedure,_shortened": "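Plasma from a 26-year-old male rhesus macaque was sampled during a PET scan after IV injection of 105 MBq of the 11C-labelled test compound. The animal was anaesthetised with ketamine/dexmedetomidine and maintained on isoflurane. Venous blood was spun 5 min at 3000g and the plasma deproteinised with acetonitrile 1:1. Reverse-phase C18 HPLC used 65% 0.1 M ammonium formate/35% acetonitrile at 1.2 mL min−1. An in-line radio-detector measured parent fraction by standard retention time.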"}}, "note": "Entries after “also recorded” stand apart in the source; their conditions may differ."}
{"smiles": "COc1ccc(NC(=O)c2cnc(N3CCN(c4ccccn4)CC3)nc2N)cc1", "note": "[M503-1619, 4-Amino-N-(4-methoxyphenyl)-2-(4-(pyridin-2-yl)piperazin-1-yl)pyrimidine-5-carboxamide]", "values": [{"measurement": "Kd", "setting": "[1]", "value": "4.4 ± 1", "unit": "nM"}, {"measurement": "Bmax", "setting": "[1]; α-Syn fibrils (n = 4)", "value": "1156 ± 112", "unit": "nM"}, {"measurement": "Kd", "setting": "[2]", "value": "2.5 ± 0.3", "unit": "nM"}, {"measurement": "Bmax", "setting": "[2]; PD tissue (n = 4)", "value": "59 ± 10", "unit": "nM"}, {"measurement": "Selectivity vs. tau", "setting": "[2]; α-Syn vs. tau", "value": "10–20 fold"}, {"measurement": "Kd", "setting": "[3]", "value": "37 ± 2", "unit": "nM"}, {"measurement": "Kd", "setting": "[4]", "value": "55 ± 3", "unit": "nM"}, {"measurement": "Bmax", "setting": "[4]; PSP tissue (n = 4)", "value": "399 ± 24", "unit": "nM"}, {"measurement": "Kd", "setting": "[5]", "value": "94 ± 13", "unit": "nM"}, {"measurement": "Bmax", "setting": "[5]; CBD tissue (n = 3)", "value": "540 ± 130", "unit": "nM"}, {"measurement": "High-resolution autoradiography: binding to GCIs", "setting": "[6]; MSA brain tissue sections", "value": "not to GCIs present in MSA; also recorded: not on GCIs in MSA brain"}, {"measurement": "High-resolution autoradiography: binding to Lewy bodies", "setting": "[6]; PD brain tissue sections", "value": "target engagement of [^3H]M503-1619 to Lewy bodies in PD brain; also recorded: accumulation of silver grains on Lewy bodies in PD"}, {"measurement": "Time of peak uptake of the whole brain", "setting": "[7]", "value": "2 to 3", "unit": "min"}, {"measurement": "Whole brain peak to 60 min ratio", "setting": "[7]", "value": 3.2}, {"measurement": "Peak uptake of the whole brain, standardized uptake value (SUV)", "setting": "[7]; whole brain", "value": 2.5}, {"measurement": "Time of peak uptake of the whole brain", "setting": "[8]", "value": "2 to 3", "unit": "min"}, {"measurement": "Whole brain peak to 60 min ratio", "setting": "[8]", "value": 3.2}, {"measurement": "Peak uptake of the whole brain, standardized uptake value (SUV)", "setting": "[8]; whole brain", "value": 2.3}, {"measurement": "Parent (%)", "setting": "[9]", "value": 57, "unit": "%"}]}
